Source: ChEMBL document CHEMBL1143122, “Novel analogs of D-e-MAPP and B13. Part 1: synthesis and evaluation as potential anticancer agents” (Bioorg Med Chem, 2008)

Experiments:
CCRF-CEM = assay: Antiproliferative activity against human CCRF-CEM cells after 48 hrs; type: functional
How it was run: (§1)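 NCI 60-cell screen. Cells were grown in RPMI 1640 with 5% FBS and 2 mM L-glutamine, then plated at 5,000–40,000 cells/well according to doubling time and preincubated for 24 h at 37 °C in 5% CO2. Compounds were dissolved in DMSO at 400× the top final concentration and tested at five 10-fold dilutions from 10−4 to 10−8 M for 48 h. Growth was read spectrophotometrically; GI50 is 50% net protein reduction.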

A549 = assay: Antiproliferative activity against human A549 cells after 48 hrs; type: functional; conditions: A549, 48 h; how it was run: as §1
NCI-H522 = assay: Antiproliferative activity against human NCI-H522 cells after 48 hrs; type: functional; conditions: NCI-H522, 48 h; how it was run: as §1
Malme-3M = assay: Antiproliferative activity against human MALME3M cells after 48 hrs; type: functional; how it was run: as §1
NCI-H226 = assay: Antiproliferative activity against human NCI-H226 cells after 48 hrs; type: functional; conditions: NCI-H226, 48 h; how it was run: as §1
SW-620 = assay: Antiproliferative activity against human SW620 cells after 48 hrs; type: functional; conditions: SW-620, 48 h
How it was run: (§2)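 NCI 60-cell-line screen. Lines grown in RPMI 1640 with 5% fetal bovine serum and 2 mM L-glutamine, plated at 5,000–40,000 cells/well according to doubling time, left 24 h at 37 °C in 5% CO2. Drug stocks in DMSO at 400-fold the top final concentration. Five 10-fold dilutions, 10−4 to 10−8 M, incubated 48 h. Growth read spectrophotometrically as net protein; GI50 taken as 50% reduction.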

SF-539 = assay: Antiproliferative activity against human SF539 cells after 48 hrs; type: functional; conditions: SF-539, 48 h; how it was run: as §1
786-0 = assay: Antiproliferative activity against human 786-0 cells after 48 hrs; type: functional; conditions: 786-0, 48 h; how it was run: as §1
SF-295 = assay: Antiproliferative activity against human SF295 cells after 48 hrs; type: functional; conditions: SF-295, 48 h; how it was run: as §1
HT-29 = assay: Antiproliferative activity against human HT29 cells after 48 hrs; type: functional; conditions: HT-29, 48 h; how it was run: as §1
SK-MEL-5 = assay: Antiproliferative activity against human SKMEL5 cells after 48 hrs; type: functional; conditions: SK-MEL-5, 48 h; how it was run: as §1
SNB-19 = assay: Antiproliferative activity against human SNB19 cells after 48 hrs; type: functional; conditions: SNB-19, 48 h; how it was run: as §1
HCT-116 = assay: Antiproliferative activity against human HCT116 cells after 48 hrs; type: functional; conditions: HCT-116, 48 h; how it was run: as §1
SN12C = assay: Antiproliferative activity against human SN12C cells after 48 hrs; type: functional; how it was run: as §1
A498 = assay: Antiproliferative activity against human A498 cells after 48 hrs; type: functional; conditions: A498, 48 h; how it was run: as §1
OVCAR-3 = assay: Antiproliferative activity against human OVCAR-3 cells after 48 hrs; type: functional; conditions: OVCAR-3, 48 h; how it was run: as §1
[1] = Antiproliferative activity against human NCI-ADR-RES cells after 48 hrs; type: functional; how it was run: as §1
[2] = Antiproliferative activity against human HL60(TB) cells after 48 hrs; type: functional, HL-60(TB); conditions: HL-60, 48 h
How it was run: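 NCI 60-line panel screen: cells grown in RPMI 1640 with 5% fetal bovine serum and 2 mM L-glutamine, plated at 5,000–40,000 cells/well by doubling time, and preincubated 24 h at 37 °C in 5% CO2. Drugs were solubilised in DMSO at 400-fold the final maximum and tested at five 10-fold dilutions from 10−4 to 10−8 M for 48 h. Net protein was read spectrophotometrically, and the concentration giving 50% reduction was reported as log10 GI50.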

PC-3 = assay: Antiproliferative activity against human PC3 cells after 48 hrs; type: functional; conditions: PC-3, 48 h; how it was run: as §1
NCI-H23 = assay: Antiproliferative activity against human NCI-H23 cells after 48 hrs; type: functional; conditions: NCI-H23, 48 h; how it was run: as §1
HCC 2998 = assay: Antiproliferative activity against human HCC2998 cells after 48 hrs; type: functional; conditions: HCC 2998, 48 h; how it was run: as §1
OVCAR-4 = assay: Antiproliferative activity against human OVCAR4 cells after 48 hrs; type: functional; conditions: OVCAR-4, 48 h; how it was run: as §1
IGROV-1 = assay: Antiproliferative activity against human IGROV1 cells after 48 hrs; type: functional; conditions: IGROV-1, 48 h; how it was run: as §1
ACHN = assay: Antiproliferative activity against human ACHN cells after 48 hrs; type: functional; how it was run: as §1
TK-10 = assay: Antiproliferative activity against human TK10 cells after 48 hrs; type: functional; conditions: TK-10, 48 h; how it was run: as §2
KM12 = assay: Antiproliferative activity against human KM12 cells after 48 hrs; type: functional; conditions: Homo sapiens, KM12, 48 h; how it was run: as §1
COLO 205 = assay: Antiproliferative activity against human COLO205 cells after 48 hrs; type: functional; conditions: COLO 205, 48 h; how it was run: as §1
Hs-578T = assay: Antiproliferative activity against human HS578T cells after 48 hrs; type: functional; how it was run: as §1
RXF 393 = assay: Antiproliferative activity against human RXF393 cells after 48 hrs; type: functional; conditions: RXF 393, 48 h; how it was run: as §1
M14 = assay: Antiproliferative activity against human M14 cells after 48 hrs; type: functional; conditions: M14, 48 h; how it was run: as §1
[3] = read-out: Log LC50 (the source's name) (converted)

CCCCCCCCCCCCCCN[C@@H](CO)Cc1ccccc1
GI50 (CCRF-CEM): 1.74 µM
CC50 (CCRF-CEM; [3]): 7.76 µM
TGI (CCRF-CEM; read-out: Log TGI (converted)): 3.72 µM
GI50 (A549): 2.04 µM
CC50 (A549; [3]): 26.3 µM
TGI (A549; read-out: Log TGI (converted)): 4.68 µM
GI50 (NCI-H522): 2.09 µM
TGI (NCI-H522; read-out: Log TGI (converted)): 3.98 µM
GI50 (Malme-3M): 2 µM
LC50 (Malme-3M): 6.31 µM
TGI (Malme-3M; read-out: Log TGI (converted)): 3.55 µM
GI50 (NCI-H226): 1.91 µM
TGI (NCI-H226; read-out: Log TGI (converted)): 3.8 µM
GI50 (SW-620): 2 µM
LC50 (concentration killing 50% of cells) (SW-620): 8.13 µM
TGI (SW-620; read-out: Log TGI (converted)): 4.07 µM
GI50 (SF-539): 1.7 µM
LC50 (SF-539): 6.76 µM
TGI (SF-539; read-out: Log TGI (converted)): 3.39 µM
GI50 (786-0): 1.82 µM
CC50 (786-0; [3]): 5.89 µM
TGI (786-0; read-out: Log TGI (converted)): 3.24 µM
GI50 (SF-295): 1.78 µM
LC50 (SF-295): 6.17 µM
TGI (SF-295; read-out: Log TGI (converted)): 3.31 µM
GI50 (HT-29): 2.04 µM
LC50 (HT-29): 7.76 µM
TGI (HT-29; read-out: Log TGI (converted)): 3.98 µM
GI50 (SK-MEL-5): 1.78 µM
CC50 (SK-MEL-5; [3]): 6.03 µM
TGI (SK-MEL-5; read-out: Log TGI (converted)): 3.24 µM
GI50 (SNB-19): 1.7 µM
CC50 (SNB-19; [3]): 5.89 µM
TGI (SNB-19; read-out: Log TGI (converted)): 3.16 µM
GI50 (HCT-116): 2.04 µM
LC50 (HCT-116): 6.76 µM
TGI (HCT-116; read-out: Log TGI (converted)): 3.72 µM
GI50 (SN12C): 1.86 µM
LC50 (50% net cell kill) (SN12C): 7.41 µM
TGI (SN12C; read-out: Log TGI (converted)): 3.72 µM
GI50 (A498): 14.5 µM
CC50 (A498; [3]): 52.5 µM
TGI (A498; read-out: Log TGI (converted)): 27.5 µM
GI50 (OVCAR-3): 1.66 µM
LC50 (OVCAR-3): 5.5 µM
TGI (OVCAR-3; read-out: Log TGI (converted)): 3.02 µM
GI50 [1]: 1.86 µM
LC50 [1]: 6.31 µM
TGI ([1]; read-out: Log TGI (converted)): 3.47 µM
GI50 [2]: 1.78 µM
LC50 [2]: 9.33 µM
TGI ([2]; read-out: Log TGI (converted)): 4.07 µM
GI50 (PC-3): 1.62 µM
LC50 (PC-3): 5.62 µM
TGI (PC-3; read-out: Log TGI (converted)): 2.82 µM
GI50 (NCI-H23): 2.09 µM
CC50 (NCI-H23; [3]): 9.77 µM
TGI (NCI-H23; read-out: Log TGI (converted)): 4.47 µM
GI50 (HCC 2998): 2.24 µM
CC50 (HCC 2998; [3]): 6.17 µM
TGI (HCC 2998; read-out: Log TGI (converted)): 3.72 µM
GI50 (OVCAR-4): 1.91 µM
LC50 (OVCAR-4): 6.31 µM
TGI (OVCAR-4; read-out: Log TGI (converted)): 3.47 µM
GI50 (IGROV-1): 1.91 µM
TGI (IGROV-1; read-out: Log TGI (converted)): 3.72 µM
GI50 (ACHN): 1.7 µM
CC50 (ACHN; [3]): 5.89 µM
TGI (ACHN; read-out: Log TGI (converted)): 3.16 µM
GI50 (TK-10): 2.04 µM
CC50 (TK-10; [3]): 6.76 µM
TGI (TK-10; read-out: Log TGI (converted)): 3.72 µM
GI50 (KM12): 1.86 µM
CC50 (KM12; [3]): 6.17 µM
TGI (KM12; read-out: Log TGI (converted)): 3.39 µM
GI50 (COLO 205): 1.66 µM
CC50 (COLO 205; [3]): 6.03 µM
TGI (COLO 205; read-out: Log TGI (converted)): 3.16 µM
GI50 (Hs-578T): 2.4 µM
LC50 (Hs-578T): 11 µM
TGI (Hs-578T; read-out: Log TGI (converted)): 5.01 µM
GI50 (RXF 393): 1.7 µM
CC50 (RXF 393; [3]): 6.92 µM
TGI (RXF 393; read-out: Log TGI (converted)): 3.47 µM
GI50 (M14): 2.24 µM
LC50 (M14): 6.76 µM
TGI (M14; read-out: Log TGI (converted)): 3.89 µM
